{"source": "paper PMC2773129", "about": "(JACC. Cardiovascular imaging, 2009)", "key": {"[1]": {"tested_on": "atherosclerotic plaques, VCAM-1", "test": "Ex vivo uptake of 18F-4V in excised aortas", "set-up": "species or system mouse"}, "[2]": {"tested_on": "VCAM-1 expression in atherosclerotic plaques", "test": "In vivo PET-CT imaging of aortic root", "set-up": "species or system mouse", "conditions": "apoE-/- mice, PET-CT initiated 1 hour after injection, mean±SEM"}, "[3]": {"tested_on": "infarcted myocardium, VCAM-1", "test": "18F-4V uptake after myocardial infarction", "format": "in vivo, mouse", "conditions": "mice 5 days after MI, without antibody blocking"}, "[4]": {"test": "Biodistribution by gamma counting of harvested organs", "format": "in vivo", "conditions": "mouse, iv, 150 uCi, total radioactivity", "method_in_brief": "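Test compound (¹⁸F-labelled peptide, 150 μCi) injected into the tail vein of 6 wild-type mice under isoflurane anaesthesia. Mice were killed at 4 h and perfused with saline. Organs and feces were harvested and counted in a gamma counter. Counts were corrected for decay and residual injection-site activity and expressed as %ID per gram tissue, mean±SEM.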"}, "[5]": {"tested_on": "rejected cardiac allograft, VCAM-1", "test": "18F-4V uptake in heterotopic allograft heart transplant rejection", "format": "in vivo, mouse", "conditions": "day 7 after heart transplantation"}}, "note": "Bridges are numbered along the chain shown (N, C = ends). Roman numbers before positions name the chains, in order. Where no end group is shown, it is not given here. The star is where a group is joined. X1 = O=C(CON=Cc1ccc(F)cc1)*", "data": [{"substance": "I: VHPKQHRGGSYKKK(X1) / II: VHPKQHRGGSYK / III: VHPKQHRGGSY / IV: VHPKQHRGGSY (amide I:12-IV:C, I:13-II:C, II:12-III:C) [^18F-4V]", "values": [{"measurement": "ex vivo %IDGT in murine atheroma", "setting": "[1]; apoE-/- mice, ex vivo, mean±SEM", "value": "5.9±1.5", "unit": "%IDGT"}, {"measurement": "uptake in the aortic root, higher in apoE-/- mice compared to wild type", "setting": "[1]; excised aortas, apoE-/- vs wild-type mice, p < 0.05", "value": 312, "unit": "%"}, {"measurement": "PET signal in murine atheroma (standard uptake value)", "setting": "[2]", "value": "0.31±0.02", "unit": "SUV"}, {"measurement": "infarct activity to background ratio", "setting": "[3]", "value": 3.1}, {"measurement": "tissue uptake at 4 h", "setting": "[4]; aorta", "value": "1.3 ± 0.4", "unit": "%ID/g"}, {"measurement": "tissue uptake at 4 h", "setting": "[4]; bone", "value": "1.3 ± 0.4", "unit": "%ID/g"}, {"measurement": "tissue uptake at 4 h", "setting": "[4]; esophagus", "value": "1.5 ± 0.5", "unit": "%ID/g"}, {"measurement": "tissue uptake at 4 h", "setting": "[4]; fat", "value": "1.7 ± 0.1", "unit": "%ID/g"}, {"measurement": "dose excreted at 4 h", "setting": "[4]; feces", "value": "0.2 ± 0.1", "unit": "%"}, {"measurement": "tissue uptake at 4 h", "setting": "[4]; heart", "value": "0.6 ± 0.2", "unit": "%ID/g"}, {"measurement": "tissue uptake at 4 h", "setting": "[4]; kidney", "value": "13.2 ± 2.8", "unit": "%ID/g"}, {"measurement": "tissue uptake at 4 h", "setting": "[4]; large intestine", "value": "1.4 ± 0.5", "unit": "%ID/g"}, {"measurement": "tissue uptake at 4 h", "setting": "[4]; liver", "value": "3.7 ± 1.1", "unit": "%ID/g"}, {"measurement": "tissue uptake at 4 h", "setting": "[4]; lung", "value": "2.2 ± 0.8", "unit": "%ID/g"}, {"measurement": "tissue uptake at 4 h", "setting": "[4]; lymph node", "value": "3.7 ± 0.3", "unit": "%ID/g"}, {"measurement": "tissue uptake at 4 h", "setting": "[4]; skeletal muscle", "value": "0.7 ± 0.3", "unit": "%ID/g"}, {"measurement": "tissue uptake at 4 h", "setting": "[4]; skin", "value": "1.7 ± 0.6", "unit": "%ID/g"}, {"measurement": "tissue uptake at 4 h", "setting": "[4]; small intestine", "value": "1.9 ± 0.4", "unit": "%ID/g"}, {"measurement": "tissue uptake at 4 h", "setting": "[4]; spleen", "value": "2.1 ± 0.6", "unit": "%ID/g"}, {"measurement": "tissue uptake at 4 h", "setting": "[4]; stomach", "value": "1.7 ± 1.1", "unit": "%ID/g"}, {"measurement": "tissue uptake at 4 h", "setting": "[4]; thymus", "value": "0.9 ± 0.3", "unit": "%ID/g"}, {"measurement": "tissue uptake at 4 h", "setting": "[4]; whole blood", "value": "1.5 ± 0.4", "unit": "%ID/g"}, {"measurement": "graft to background ratio after pre-injection of VCAM-1 targeted antibody", "setting": "[5]; pre-injection with VCAM-1 targeted antibody", "value": 1.4}, {"measurement": "graft to background ratio", "setting": "[5]; without antibody blocking", "value": 2.4}]}]}
